Measured values reported in the EternaBench riboswitch data.

System: MS2 coat protein
Experiment: apparent Kd, MS2 coat protein; higher = weaker binding; RNA-MaP array; FMN 200 µM where present
In short: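 Two titrations, one without ligand and one with constant ligand, were run with SNAP-549-labelled MS2 coat protein from 0.7 or 1.5 nM, doubling to 3 µM. The targets were designs transcribed by stalled E. coli RNA polymerase on Illumina sequencing-chip clusters, in 100 mM Tris-HCl pH 7.5, 80 mM KCl, 4 mM MgCl2, BSA, DTT, yeast tRNA and Tween-20. The apparent Kd is the median of filtered per-cluster binding-curve fits, with green signal normalised to red-channel RNA signal and control-cluster median Fmax.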

[1] = designed as: OFF switch for flavin mononucleotide, no ligand
[2] = ligand present: flavin mononucleotide, designed as: OFF switch for flavin mononucleotide
[3] = designed as: ON switch for flavin mononucleotide, no ligand
[4] = ligand present: flavin mononucleotide, designed as: ON switch for flavin mononucleotide

| Sequence | apparent Kd [1] [nM] | apparent Kd [2] [nM] | apparent Kd [3] [nM] | apparent Kd [4] [nM] |
| --- | --- | --- | --- | --- |
| GGAAAACAUGAGGAUCACCCAUGUGAGGAUAUCGAUGUCCAAAAACCAGUGCGGGACUCGAGAAGGCACUUGGA | 49.1 | 26.3 | – | – |
| GCCAUCGCAUGAGGAUAUGCUCCCGUUUCGGGAGCAGAAGGCAUGUCAUAAGACAUGAGGAUCACCCAUGUAGCUAAGAUGGCA | – | – | 310 | 12.1 |
| UACAUUACUGAGAAGGGAUACAUAUAAUUUUAGUCAGGAUAUCGAUACAGUGCAGCAUGAGGACAUGAGGAUCACCCAUGUAUU | – | – | 24.4 | 19.5 |
| AGCCUACAUGAGGAUCACCCAUGUCAGGAUAUCUCGCGACGUGUCGGGUUCACGUUGCAGAGAAGGGACUCGGG | 50.7 | 67.3 | – | – |
| UCGUUUAUACAAGGAUAUCAAUUAUAGCUAAAUUCAACAUGAGGAUCACCCAUGUAACUAUGGAGUGAGAAGGUGUAAUGACUU | – | – | 514 | 302 |
| GAUCACUCUGUGAGGAUAUGAGGGCUCUUAGAGUAUCAGAAGGCACAUGAGGAUCACCCAUGUAUUCCGUUCUA | 42.5 | 259 | – | – |
| GGAUAGUGUCGUUAUCCGUAGCGAACAUGAGGAUCACCCAUGUAGGAUAUGUUAUUAAACUAAUAACAGAAGGACGUUGGUCUC | 66.2 | 434 | – | – |
| UUUUUGUCAGGAUAUGAGUCGUAGAACAAUAGUACUACGUCUCAGAAGGGACAUGAGGAUCACCCAUGUGCCUC | 26 | 143 | – | – |
| AUAGAAGUCUAGAAGGACCUAGCUGUAUACCGUCGAGGUAUAUAGCUAGGUAGGAUAUGGGACAUGAGGAUCACCCAUGUGUUG | – | – | 32.9 | 9.19 |
| AAAUUAGGGAGAGGAUAUUGACAUGAGGAUCACCCAUGUAUUUGGGAGUGUUUACUGAAUUCUUACGAGAAGGCUUACGAAAUU | 320 | 255 | – | – |
| GGCUACGUUUCGUAGCAGCUAGGUGAGGAUAUUCAAUUUUUCACAUGAGGAUCACCCAUGUAUGUGAAGAAGGCGCCUAGAAAG | – | – | 12.6 | 4.85 |
| GACUGCGUUAUGAAGGAUAUCCGCGUCUGGACAUGAGGAUCACCCAUGUAUACUUGGAUCGUGCAGGAGAAGGUCAAGGGUGAUU | – | – | 90 | 265 |
| AUUUUAAUGUCAGGAUAUGUUAGUUAAUACAUAGUAGAAGGGAUAAUUAUACUCAUGUACAUGAGGAUCACCCAUGUUAAAUAA | – | – | 151 | 80.7 |
| AAUCCACAUGAGGAUCACCCAUGUCAGGAUAUACGCAUCGGACCGAUCGGCUGUUUGGGUAGAAGGGACGUGCA | 16 | 16.1 | – | – |
| UUGGACGCCGUAGGAUAUGUAGGAUAUUCCUACAUGAGGAUCACCCAUGUUGACAUGGAAGAAGGACAGAAGGACGAUGUCCAU | – | – | 277 | 4.78 |
| GUUAAUUAGUGAGGAUAUACAGUAUUUAAUACUGUAGAAGGCACAAUCCUCAAGACAUGAGGAUCACCCAUGUGAUAAUAAGCU | 35.4 | 139 | – | – |
| UACUUGUCAGGAUAUCUUACAUUAACAUCGUAGUUACCGUUGGAGAAGGGACAUGAGGAUCACCCAUGUUUGGC | 32 | 54.9 | – | – |
| CGUAUAUGGGAGAAGGCAUGUCCCAAAGGGCCAUGAGGAUAUCCUAAGUGUACGCUUUGCGACAUGAGGAUCACCCAUGUAGCA | – | – | 7.07 | 5.75 |
| GAGGAGUCAGGAUAUCGGGAAAGGUUGAGGAAGAGAAGAAGCGAGAAGGGACAUGAGGAUCACCCAUGUAGAAG | 52.4 | 47 | – | – |
| UGGCCCGCCGGAGGAUAUCUACUCUGUGGUGCACUGCGUUUGCAAUACAUGAGGAUCACCCAUGUAGAGAAGGCCGAGGGCACA | – | 66.9 | – | – |
| CUCAUGUGAGGAUAUAGUACUUCUUCUAUUAUUAUUGAGUACUAGAAGGCACAUGAGGAUCACCCAUGUAGUAC | 16 | 16.3 | – | – |
| UGGAUCAUCGGAGGAUAUCAUGUAAAUACAUGAGGAUCACCCAUGUCGAUGGAGACAUCGGAGAUUGAGAAGGCCGAUGAUCCU | – | – | 437 | 25.7 |
| AAAAAGGCAGGAUAUACAAAACAGGGAAACCUGAAAAGGAAACAUGAGGAUCACCCAUGUAGAAGGGCCAAGAA | 24.9 | 35.3 | – | – |
| GCGCGGUAAGGAUAUCUGCACGGAAACAUGAGGAUCACCCAUGUUCAGAUGAUUCUUAUAAGAGAAGGUACUGACA | 17.4 | 19.1 | – | – |
| GUUUUUUUUAGUUCAUACUAUAUGAUAGAAGGUGAAAUAUAGACAUGAGGAUCACCCAUGUAAUUCAAGGAUAUGUAGUUACUC | – | – | 35.1 | 24.3 |
| GCACUUACGUUAGGAUAUGGAUCGGAAAACGAUCCAGAAGGAAUAUGGGAACAUGAGGAUCACCCAUGUUCCACAGACAAGUGC | – | – | 43.3 | 25.9 |
| AAGAAGUGAGGAUAUGCUGCUCGUCACUUGCGUGAUGAGUAGCAGAAGGCACAUGAGGAUCACCCAUGUGGAAA | 31.3 | 43.1 | – | – |
| GCUAUUGAUGUAGGAUAUGAUAUAGAAGCUAUGUCAGAAGGACAUGAGGAUCACCCAUGUCAAUGGAUGGAGAGAAGAAAUGGC | 62.6 | 75 | – | – |
